Reference: ChEMBL document CHEMBL4513216, “Probing the Open Global Health Chemical Diversity Library for Multistage-Active Starting Points for Next-Generation Antimalarials” (ACS Infect Dis, 2020)

assay: Toxicity liver stage against HepG2, at 10uM; type: cell-based; set-up: test concentration 10 uM, cell line HepG2-A16-CD81EGFP; conditions: human, HepG2-A16-CD81EGFP cells; read-out: INHIBITION
How it was run: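 Uninfected HepG2-A16-CD81EGFP cells, 3 × 10^3 per well, 1536-well, plated on prespotted compound at 10 μM final, parasite-free screening media added to match infected plates; puromycin 10 μM positive, DMSO 0.5% negative; run in parallel with 48 h PbLuc assay at 37 °C, 5% CO2; viability by CellTiter-Glo luminescence, normalized to controls.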

Row | Compound | cytotoxicity at 10 µM
1 | O=C(c1ccc(=O)[nH]n1)N1CCC(CN2CCOCC2)CC1 | 4.13%
2 | CC(C)(CO)N1CCN(S(=O)(=O)CCCF)CC1 | -4.3%
3 | O=C(CCC(=O)N1CCCC1c1ccsc1)N1CCOCC1 (stereo not given) | -10.2%
4 | Cc1oc(C(=O)O)cc1S(=O)(=O)Nc1cc(F)ccc1F | -7.66%
5 | O=C(NC1CC1)[C@@H]1CCO[C@@H]2CCN(C3CCOCC3)C[C@@H]21 | -9.87%
6 | CCOc1ccccc1NC(=O)CN(C)Cc1ccccc1Cl | -6.93%
7 | Cn1cc(NC(=O)Nc2ccc3c(c2)OCO3)cn1 | -0.37%
8 | CN(C)CC(C)(C)Cn1cnc(-c2ccccc2)c1-c1ncc[nH]1 | 9.21%
9 | CCc1cnc(N)nc1NCCCn1nc(C)nc1C | -1.37%
10 | Cc1cnc(C)c(-c2cccc(-c3ccn(CCN4CCCC4)n3)c2)n1 | -10.5%
11 | COc1ccc(NC(=O)CCSc2ccc3nncn3n2)c(OC)c1 | -15.3%
12 | Cn1cc(-c2nc(CN3CCn4c(nnc4C4CC4)C3)cs2)cn1 | -1.07%
13 | COc1c(CNCCNC(=O)c2ccc(C)cc2)c(C)nn1C | -3.39%
14 | CCc1ccc(CN(C)C(=O)C(c2ccccc2F)N(C)C)nc1 (stereo not given) | 4.03%
15 | c1cnnc(N2CCCC(NCc3cn4ccccc4n3)C2)c1 (stereo not given) | -5.87%
16 | CN(C)C(=O)c1cc(NC(=O)N2CCCC(C(F)(F)F)C2)ccn1 (stereo not given) | -3.58%
17 | Cn1cc(C(=O)NCc2cn3c(n2)CN(C2CCOCC2)CC3)cn1 | 11.2%
18 | Cc1ccccc1N1CC(C)N(C(=O)CCn2cccn2)CC1=O (stereo not given) | 10.1%
19 | CCOc1ccc(C#N)cc1NCC(=O)Nc1cc(F)ccc1F | -9.47%
20 | Cc1ncc(C(=O)N2CCCCC2c2nc3cc(F)ccc3[nH]2)c(O)n1 (stereo not given) | -0.305%
21 | O=C(CC1CC1)N[C@@H]1CN(Cc2ccncc2)C[C@@H]2CCCO[C@@H]21 | -7.96%
22 | Cc1occc1C(=O)N1CCC2(CC1)CC(OCc1ccccn1)CO2 (stereo not given) | -71.7%

Row | Compound | cytotoxicity at 10 µM
23 | CCO[C@H]1CO[C@@]2(CCCN(Cc3scnc3C)C2)C1 | -137%
24 | CC(C)NC(=O)C1CCc2nnc(C(C)(C)C)n21 (stereo not given) | 2.74%
25 | CCC(O)CN1CCN(C(=O)Cc2cc(Cl)ccc2OC)CC1 (stereo not given) | -10.4%
26 | Cc1ccn(CCNC(=O)C2(C)CC(c3ccccc3)=NO2)n1 (stereo not given) | 8.46%
27 | Cn1cccc1C(=O)COc1ccc(S(N)(=O)=O)cc1 | 12.4%
28 | Cn1cc(N2CC3(CCN(S(C)(=O)=O)C3)CC2=O)cn1 (stereo not given) | 9.04%
29 | COc1cc(CN2CCC(NC(=O)c3cccn3C)C2)cc(OC)c1 (stereo not given) | -12.6%
30 | O=C(CC1[C@H]2CN(Cc3ccc(F)cc3)C[C@@H]12)N1CCCC1 (stereo not given in full) | -0.744%
31 | Cc1cc(C[S+]([O-])CC(=O)Nc2c(C)cccc2C)no1 (stereo not given) | -9.65%
32 | CN(C)[C@@H]1C[C@@H](CO)N(C(=O)Nc2ccc(SC(F)(F)F)cc2)C1 | -0.187%
33 | CCS(=O)(=O)N1CCCC(c2nc3ccccc3n2C(C)C)C1 (stereo not given) | -6.11%
34 | CCN(C(=O)CCn1cccn1)C1CC1 | -6.16%
35 | Cc1nc(C2CCN(S(=O)(=O)c3ccc(Cl)cc3)CC2)n[nH]1 | 10.6%
36 | CCCn1nnnc1CSCc1cn2c(C)cccc2n1 | 8%
37 | CCOCC1CN(C(=O)c2cccs2)Cc2cnn(CC3CC3)c21 (stereo not given) | -1%
38 | Cn1nc(Br)c2c(NCCSCCCO)ncnc21 | 14.5%
39 | CC(=O)NCc1ccc(C(=O)N2CCCC(n3cncn3)C2)o1 (stereo not given) | 17.1%
40 | CCc1c(O)nc(SC(C)CC)n(-c2ccccc2)c1=O (stereo not given) | 4.22%
41 | CNS(=O)(=O)c1cccc(CNc2nccc(C(F)(F)F)n2)c1 | 17.2%
42 | CCC1c2ccsc2CCN1Cc1cc2c(cc1OC)OCCO2 (stereo not given) | 29.4%
43 | Cc1nn(C)c2c(N3CCN(C(=O)C4CCCO4)CC3)ncnc12 (stereo not given) | 6.42%
44 | CC1c2cccn2CCN1S(=O)(=O)N1CCCCCC1 (stereo not given) | -2.3%

Row | Compound | cytotoxicity at 10 µM
45 | CC(C)(C)C1SCC(=O)Nc2c1c(O)nn2C1CCCCC1 (stereo not given) | -16.7%
46 | COc1cc(CN(C)C(=O)NCCC2CCCO2)ccc1SC (stereo not given) | -13.8%
47 | O=C(Cc1cn2ccsc2n1)N1CCOCC(O)(CN2CCCC2)C1 (stereo not given) | -3.36%
48 | CC(=O)NCCNC(=O)C(c1ccccc1C)N(C)C (stereo not given) | 10.6%
49 | COc1ccccc1-c1ccc(C(=O)N2C[C@@H]3CC[C@H]2CN(C)C3)cc1 | -18.2%
50 | Cc1nc(C)n(CC2CCCN2CCOc2ccccc2C#N)n1 (stereo not given) | -4.17%
51 | CCCc1nn(Cc2ccc(Br)s2)c(=O)o1 | 3.81%
52 | CCc1nnc2sc(-c3cc(C(C)C)n[nH]3)nn12 | -7.37%
53 | CC(C)NC(=O)c1cc2c([nH]c1=O)CC(c1cccs1)CC2=O (stereo not given) | -3.01%
54 | CN1CCN(C(=O)c2ccccc2)CC(Cc2cc(N(C)C)ncn2)C1 (stereo not given) | 2%
55 | CCn1c(=O)n(CCC(=O)N(C)Cc2ccc(C)o2)c2ccccc21 | -2.42%
56 | CNc1oc(-c2ccc(OC)c(S(=O)(=O)N3CCCCC3)c2)nc1C#N | 10.4%
57 | CC1CCN(C(=O)CN2CC(c3nc(C4CC4)no3)C2)CC1 | -6.6%
58 | CN(Cc1ccco1)C(=O)Nc1ccc(=O)n(C)c1 | -43.1%
59 | Cn1cc(C(=O)Nc2ccc3c(c2)N(C(=O)c2ccco2)CC3)nn1 | 0.529%
60 | CCNC(=O)[C@@H]1C[C@@H](NC(=O)Cc2ccccn2)CN1CCCSC | -6.72%
61 | CCO[C@@H]1C[C@H]2CN(S(=O)(=O)c3cccs3)CCN2C1 | 8.52%
62 | COCCNc1nc2c(c(NCC3CCOC3)n1)CCNCC2 (stereo not given) | -2.85%
63 | CCc1noc(CSc2n[nH]c(-c3ccccn3)n2)n1 | 5.49%
64 | COc1ccc(F)cc1C(=O)C1CCCN(Cc2cnc(C)s2)C1 (stereo not given) | 6.26%
65 | CC(C)(NC(=O)CCc1ccco1)c1ccc2c(c1)OCCO2 | 1.44%
66 | Cc1cnc(N2CCC(c3ccncc3)CC2)nc1-c1ccnn1C | 28.7%

Row | Compound | cytotoxicity at 10 µM
67 | Cc1ccc(-n2ncc3c2CCCC3N)cc1C (stereo not given) | -1.97%
68 | Cc1cccc(-n2ncc3c2CCCC3NCC(C)(C)CO)c1C (stereo not given) | -1.19%
69 | COc1ccc(Cl)cc1S(=O)(=O)N(C)CC(=O)Nc1ccccc1 | -2.76%
70 | O=C(c1nc2c(o1)CN(CC1CCC1)C2)N1CCCC1 | -131%
71 | CNC(=O)[C@@H]1C[C@@H](n2cc(-c3ccc(CN4CC=CC4)cc3)nn2)CN1 | 3.76%
72 | COc1ccc(C(=O)C2CCCN(Cc3ccncc3)C2)c(OC)c1 (stereo not given) | -15.7%
73 | COCCSCC(=O)NC1(c2cccc(Br)c2)CC1 | 13.3%
74 | CC(C)c1cc(N2CCC(NS(C)(=O)=O)CC2)n2nccc2n1 | 0.324%
75 | O=C1N[C@@H]2CCN(C(=O)c3ccccc3)[C@@H]2C(=O)N1c1ccc(F)cc1 | 7.62%
76 | CN(CC(N)=O)CC(=O)N(C1=CCCCC1)C1CC1 | -3.85%
77 | Cn1cc(S(=O)(=O)N2CCCC(Cn3cncn3)C2)cn1 (stereo not given) | 2%
78 | O=C(c1cc[nH]n1)N(Cc1ccccc1)CC1CCC1 | -6.74%
79 | O=C(CN1CCCCC1Cn1cncn1)NCCC1=CCCCC1 (stereo not given) | -7.59%
80 | CCN1CCN(C2CCN(Cc3cc(C)on3)CC2)C1=O | -5.74%
81 | CN1CCN(C(=O)[C@@H]2CC[C@@H]3[C@@H](CCN3c3ncccn3)O2)CC1 | 7.13%
82 | CC(C)NC(=O)c1ccc2nnc(C3CN(C)CCN3C)n2c1 (stereo not given) | -139%
83 | O=C(CN1CCCC(c2ncc[nH]2)C1)NCCCN1CCCCCC1=O (stereo not given) | 6.66%
84 | COCC(=O)NS(=O)(=O)c1ccc(F)c(F)c1 | -6.49%
85 | O=C(NC1CCCN(Cc2c(F)cccc2F)C1)c1cc[nH]n1 (stereo not given) | 5.72%
86 | Cc1cccc(SC2CCN(C(=O)CCNS(C)(=O)=O)CC2)c1 | 1.2%
87 | COc1ccc(CN2CCCn3nnc(COCC4CC4)c3C2)cc1 | -110%
88 | COCCCN1CC2(CCN(Cc3cc(C(C)C)no3)CC2)CC1=O | -3.79%

Row | Compound | cytotoxicity at 10 µM
89 | CCn1c(C2CCCN(Cc3cc(OC)cc(OC)c3)C2)nn(C)c1=O (stereo not given) | 0.0264%
90 | Cn1cc(C[C@H]2[C@H](N3CCOCC3)CCN2c2ncc(F)cn2)cn1 | 7.23%
91 | Cc1ccc(-c2cc(N)c(=O)n(CC(=O)NCC3CCCCC3)n2)s1 | 2.44%
92 | Cc1ccc(NCc2ccco2)cc1N1CCOC1=O | -10.6%
93 | CN(C)S(=O)(=O)N1CC[C@]2(C[C@H](OCc3ccccn3)CO2)C1 | 11.6%
94 | CC(C)=CCN1C[C@@H]2CC[C@H]1CN(S(=O)(=O)c1cccnc1)C2 | 3.26%
95 | CS(=O)(=O)NCCC(=O)Nc1ccccc1N1CCc2ccccc21 | 11.9%
96 | CC(C)(NS(C)(=O)=O)c1nc(-c2ccc(F)c(F)c2)no1 | -1.49%
97 | Cc1cc(C(=O)N2CCCC3(CCCN3Cc3cccnc3)C2)[nH]n1 (stereo not given) | 8.07%
98 | COCCN1CCCC(CCCc2ccccn2)(C(N)=O)C1 (stereo not given) | -16%
99 | Cn1cc(N2CCCC(Nc3ccc4c(c3)CCCO4)C2=O)cn1 (stereo not given) | -6.79%
100 | Cc1csc(CN(C)C(=O)c2cccc(CCC(C)(C)O)c2)n1 | -2.32%
101 | O=C(c1ccc(Cl)cc1)N1CCC2(CC1)C(=O)Nc1ccccc12 | -145%
102 | O=C(O)c1cc(-c2cn[nH]c2)cc(S(=O)(=O)N2CCSCC2)c1 | -8.26%
103 | COc1ccc(CNC2CCc3ncnn3C2)cc1OCC1CC1 (stereo not given) | -8.74%
104 | COc1ccc(C2SCC(=O)N2c2ncc(C)s2)cc1 (stereo not given) | 8.45%
105 | Cn1ncc2c1CCCC2NCc1cccc(F)c1 (stereo not given) | -15.6%
106 | O=C(C1CCOCC1)N1CCO[C@H]2[C@H](Oc3ccccn3)CC[C@@H]21 | -99.6%
107 | Cc1nc(N)nc(C)c1Cc1nc(C2CC2)n[nH]1 | -9.44%
108 | Cc1noc(CN(Cc2ccco2)Cc2cccc3c2OCO3)n1 | -2.51%
109 | Cc1ccc2nc(C)c(C)c(C(=O)N3CCN(c4nccs4)CC3)c2c1 | 3.96%
110 | COc1ccc(F)c(-c2cc(C)nc(N)n2)c1 | 5.47%
